Laboratory results as given in ChEMBL document CHEMBL5356984 (RSC Med Chem, 2023).
The source made the active and inactive calls. No cut-off for these calls is given here.

Experiments:
Heat shock protein HSP90 [1] = target: T1, Heat shock protein HSP90 (Homo sapiens, UniProt P07900+P08238); assay: Inhibition of HSP90 in human SK-BR-3 cells assessed as decrease in CDK4 level at 5 to 20 uM incubated for 48 hrs by Western blot analysis; assay type: cell-based; settings: dose 5-20 µM
How it was run: (§1)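 MCF-7 or SKBr3 cells were exposed for 48 h, then trypsinised, PBS-washed and lysed in RIPA buffer with phosphatase and protease inhibitors. Cleared lysate (14 000 rpm, 4 °C, 15 min) was BCA-quantified, and 20 µg protein was run on SDS-PAGE and blotted. Blots were blocked in 5% milk, incubated with primary antibodies (1:1000) overnight at 4 °C, then HRP secondary, and developed by ECL. GAPDH (1:10000) was the loading control.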

MCF7 [2] = assay: Antiproliferative activity against human MCF7 cells assessed as inhibition of cell viability at 20 uM measured after 48 hrs by MTT assay relative to control; assay type: functional
MCF7 [3] = assay: Induction of apoptosis in human MCF7 cells assessed as late apoptotic cells at 5 uM incubated for 36 hrs by Annexin V/PI staining based flow cytometry (reference value: 6.02 %); assay type: functional
Heat shock protein HSP90 [4] = target: T1, Heat shock protein HSP90; assay: Inhibition of HSP90 in human MCF7 cells assessed as decrease in HER2 level at 5 to 20 uM incubated for 48 hrs by Western blot analysis; assay type: cell-based; settings: dose 5-20 µM; how it was run: as §1
[5] = Thermal stability of compound in boiling toluene at 120 degreeC at 1 mg/ml measured for 12 to 24 hrs by HPLC analysis; assay type: physicochemical; settings: time 12-24 hrs
How it was run: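 Compound at 1 mg mL−1 was heated in distilled boiling toluene at 120 °C for 0–24 h. Remaining percentage was measured by HPLC on a C18 column (5 µm, 4.6 × 250 mm) with MeOH/H2O gradients: 70→100% or 45→100% MeOH over 2–15 min, held at 100% to 20 min, then re-equilibrated.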

HCC1806 = assay: Antiproliferative activity against human HCC1806 cells assessed as inhibition of cell viability measured after 48 hrs by MTT assay; assay type: functional, cell-based; settings: HCC1806, 48 h
How it was run: (§2)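 MTT cell viability read-out; IC50 obtained by non-linear regression of concentration–response data; values are mean ± SD of three independent experiments.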

MCF7 [6] = assay: Effect on HSP70 level in human MCF7 cells at 10 uM incubated for 36 hrs by DAPI staining based immunofluorescence analysis; assay type: functional, cell-based
How it was run: (§3)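 Cells treated 36 h with DMSO vehicle control, then fixed with 4% paraformaldehyde 15 min, permeabilized with 0.2% Triton X-100 5 min, blocked with 3% BSA 15 min; primary antibody then fluorescent secondary antibody, each 1 h at room temperature; HSP70 green, HSF-1 red, nuclei DAPI; imaged by fluorescence microscopy.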

SK-BR-3 [7] = assay: Induction of apoptosis in human SK-BR-3 cells assessed as early apoptotic cells at 20 uM incubated for 36 hrs by Annexin V/PI staining based flow cytometry (reference value: 2.73 %); assay type: functional
[8] = Selectivity index, ratio of IC50 for HEK293T cells to IC50 for human MCF7 cells; assay type: toxicity; settings: HEK293T cells versus MCF7 cells, read-out: Ratio IC50
How it was run: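 Viability of 293T and MCF-7 cells was measured by MTT assay, and IC50 was fitted by non-linear regression. The selectivity index is the 293T IC50 divided by the MCF-7 IC50.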

MCF7 [9] = assay: Induction of apoptosis in human MCF7 cells assessed as early apoptotic cells at 10 uM incubated for 36 hrs by Annexin V/PI staining based flow cytometry (reference value: 1.13 %); assay type: functional
SK-BR-3 [10] = assay: Induction of apoptosis in human SK-BR-3 cells assessed as increase in cleaved pro-caspase-9 level at 10 to 20 uM incubated for 48 hrs by Western blot analysis; assay type: functional, cell-based; settings: dose 10-20 µM
How it was run: (§4)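 Cells exposed 48 h (DMSO vehicle control); trypsinized, lysed in RIPA with phosphatase/protease inhibitors; 20 μg protein on SDS-PAGE, blotted, blocked 5% milk 1 h; primary antibodies 1:1000 overnight at 4 °C, GAPDH 1:10000 as loading control; HRP secondary 1:1000–1:5000; ECL detection.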

MCF7 [11] = assay: Effect on HSP70 level in human MCF7 cells at 5 to 20 uM incubated for 48 hrs by Western blot analysis; assay type: functional, cell-based; settings: dose 5-20 µM; how it was run: as §4
MCF7 [12] = assay: Induction of apoptosis in human MCF7 cells assessed as viable cells at 10 uM incubated for 36 hrs by Annexin V/PI staining based flow cytometry (reference value: 90.5 %); assay type: functional; settings: read-out: Activity
MCF7 [13] = assay: Induction of apoptosis in human MCF7 cells assessed as late apoptotic cells at 20 uM incubated for 36 hrs by Annexin V/PI staining based flow cytometry (reference value: 6.02 %); assay type: functional
MCF7 [14] = assay: Induction of cell cycle arrest in human MCF7 cells assessed as accumulation of cells at G1 phase at 5 to 10 uM incubated for 36 hrs by PI staining based flow cytometry; assay type: functional; settings: dose 5-10 µM
How it was run: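 Following 36 h treatment (0, 5, 10 μM), trypsinized cells fixed overnight in 70% ethanol, treated with RNase (0.2 mg/mL) and PI (0.1 mg/mL) for 20 min, then analysed by flow cytometry for cell-cycle distribution; n = 3 versus control.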

MCF7 [15] = assay: Induction of apoptosis in human MCF7 cells assessed as increase in cleaved PARP level at 10 to 20 uM incubated for 48 hrs by Western blot analysis; assay type: functional, cell-based; settings: dose 10-20 µM; how it was run: as §4
[16] = Metabolic stability in simulated gastric fluid; assay type: ADME; settings: simulated gi fluid
MCF7 [17] = assay: Induction of apoptosis in human MCF7 cells assessed as late apoptotic cells at 10 uM incubated for 36 hrs by Annexin V/PI staining based flow cytometry (reference value: 6.02 %); assay type: functional
Heat shock protein HSP90 [18] = target: T1, Heat shock protein HSP90; assay: Competitive binding affinity to N-terminal HSP90 (unknown origin) at 0.03 to 16 uM incubated for 3 hrs in presence of FITC-GA by fluorescence polarization assay; assay type: protein assay; settings: dose 0.03-16 µM
How it was run: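 Competition against FITC-geldanamycin (5 nM) for HSP90α (10 nM) in reaction buffer with 1% BSA, DMSO <1%; compounds at 0.03–16.0 μM final; 3 h at room temperature; fluorescence polarization read at ex 485/em 530 nm; activity% = (FPdrug − FPbackground)/(FPenzyme − FPbackground) × 100, curve-fitted.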

MCF7 [19] = assay: Antiproliferative activity against human MCF7 cells assessed as inhibition of cell viability measured after 48 hrs by MTT assay; assay type: functional, cell-based; settings: MCF7, 48 h; how it was run: as §2
SK-BR-3 [20] = assay: Effect on HSP70 level in human SK-BR-3 cells at 5 to 20 uM incubated for 48 hrs by Western blot analysis; assay type: functional, cell-based; settings: dose 5-20 µM; how it was run: as §4
SK-BR-3 [21] = assay: Induction of apoptosis in human SK-BR-3 cells assessed as necrotic cells at 5 uM incubated for 36 hrs by Annexin V/PI staining based flow cytometry (reference value: 1.89 %); assay type: functional
SK-BR-3 [22] = assay: Induction of apoptosis in human SK-BR-3 cells assessed as increase in cleaved PARP level at 10 to 20 uM incubated for 48 hrs by Western blot analysis; assay type: functional, cell-based; settings: dose 10-20 µM; how it was run: as §4
MCF7 [23] = assay: Effect on HSF-1 level in human MCF7 cells assessed as nuclear accumulation at 10 uM incubated for 36 hrs by DAPI staining based immunofluorescence analysis; assay type: functional, cell-based; how it was run: as §3
MCF7 [24] = assay: Induction of apoptosis in human MCF7 cells assessed as necrotic cells at 10 uM incubated for 36 hrs by Annexin V/PI staining based flow cytometry (reference value: 2.30 %); assay type: functional

inhibition (Heat shock protein HSP90 [1]): Active
inhibition (Heat shock protein HSP90 [4]): Active
Stability [5]: Unstable
IC50 (HCC1806): 10.1 µM
Stability [16]: Unstable
Activity (Heat shock protein HSP90 [18]): inactive
IC50 (MCF7 [19]): 7.85 µM
Compound: CN1CCN(/C=C/C(=O)/C=C/c2cccc(O[Si](C)(C)C(C)(C)C)c2)CC1
inhibition at 20 µM (MCF7 [2]): > 50%
Activity (MCF7 [3]): 9.96%
Activity (MCF7 [6]): inactive
Activity (SK-BR-3 [7]): 47.7%
selectivity ratio [8]: ~4.2
Activity (MCF7 [9]): 2.6%
Activity (SK-BR-3 [10]): Active
Activity (MCF7 [11]): inactive
viability at 10 µM (MCF7 [12]): 65.6%
Activity (MCF7 [13]): 28.4%
Activity (MCF7 [14]): Active
Activity (MCF7 [15]): Active
Activity (MCF7 [17]): 21.7%
Activity (SK-BR-3 [20]): inactive
Activity (SK-BR-3 [21]): 1.81%
Activity (SK-BR-3 [22]): Active
Activity (MCF7 [23]): inactive
Activity (MCF7 [24]): 10.1%
